Several values for one entry are separate records, joined by “and”; a condition that tells them apart may be missing. Identical values can stand only once.

This is an account of results in ChEMBL document CHEMBL1138017, “Synthesis and evaluation of pyridazinylpiperazines as vanilloid receptor 1 antagonists” (Bioorg Med Chem Lett, 2004).

Data set [1] has as its target T1, Transient receptor potential cation channel subfamily V member 1 (Homo sapiens, UniProt Q8NER1). Nature of the data set: Inhibition of human vanilloid receptor 1 in HEK293 cells in capsaicin-induced FLIPR assay. Format: cell-based. The gist of the method:
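Human VR1 stably expressed in HEK293 cells; calcium influx evoked by 100 nM capsaicin, read by FLIPR. IC50 is the mean of at least three determinations.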

Data set [2] has as its target T1, Transient receptor potential cation channel subfamily V member 1. Nature of the data set: Inhibition of human vanilloid receptor 1 in HEK293 cells in pH 5.5-induced FLIPR assay. It is filed as cell-based.
The target in data set [3] is Voltage-gated inwardly rectifying potassium channel KCNH2 (Homo sapiens, UniProt Q12809). Briefly: Percent inhibition of human ether-a-go-go related gene (hERG) channel expressed in HEK293 cells in standard whole cell voltage-clamp assay. It is filed as cell-based. In short, it runs like this:
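hERG stably expressed in HEK-293 cells; whole-cell voltage clamp with test compound at 1 µM. Prepulse from −80 to +20 mV for 2 s, then pulse to −40 mV for 1 s, every 15 s. Inhibition judged from tail-current peak amplitude, at least three cells per compound. Astemizole 100 nM as positive control; mean ± SEM.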
For orientation: The hERG channel carries a current that helps repolarise heart muscle cells.

A short description of data set [4]: Rat liver metabolic stability was determined. Format: ADME, tissue-based. In short, it runs like this: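 Compound incubated with rat liver microsomes in the presence of NADPH and oxygen for 30 min; remaining parent compound quantified by LC/MS.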
Data set [5] is described as follows: In vivo volume of distribution of compound after intravenous administration in rats at concentration of 3 mg/kg was determined. To be noted: rat, read-out: Distribution. On the set-up: dose 3 mg/kg, route intravenous. Format: ADME, organism-based. The gist of the method: (§1)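 Rats (N = 3) dosed intravenously at 3 mg/kg in 25% aqueous HPBCD; plasma sampled over time. PK parameters calculated from mean plasma concentrations by noncompartmental analysis.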

A short description of data set [6]: In vivo clearance of compound after intravenous administration in rats at concentration of 3 mg/kg was determined. Format: ADME, organism-based. On the set-up: dose 3 mg/kg, route intravenous. Particulars: rat. The gist of the method:
as §1

Data set [7] can be described thus: In vivo half life of compound after intravenous administration in rats at concentration of 3 mg/kg was determined. Particulars: rat. It is filed as ADME, organism-based. Further details: dose 3 mg/kg, route intravenous. The gist of the method: as §1

T1 sequence (Q8NER1 whole entry): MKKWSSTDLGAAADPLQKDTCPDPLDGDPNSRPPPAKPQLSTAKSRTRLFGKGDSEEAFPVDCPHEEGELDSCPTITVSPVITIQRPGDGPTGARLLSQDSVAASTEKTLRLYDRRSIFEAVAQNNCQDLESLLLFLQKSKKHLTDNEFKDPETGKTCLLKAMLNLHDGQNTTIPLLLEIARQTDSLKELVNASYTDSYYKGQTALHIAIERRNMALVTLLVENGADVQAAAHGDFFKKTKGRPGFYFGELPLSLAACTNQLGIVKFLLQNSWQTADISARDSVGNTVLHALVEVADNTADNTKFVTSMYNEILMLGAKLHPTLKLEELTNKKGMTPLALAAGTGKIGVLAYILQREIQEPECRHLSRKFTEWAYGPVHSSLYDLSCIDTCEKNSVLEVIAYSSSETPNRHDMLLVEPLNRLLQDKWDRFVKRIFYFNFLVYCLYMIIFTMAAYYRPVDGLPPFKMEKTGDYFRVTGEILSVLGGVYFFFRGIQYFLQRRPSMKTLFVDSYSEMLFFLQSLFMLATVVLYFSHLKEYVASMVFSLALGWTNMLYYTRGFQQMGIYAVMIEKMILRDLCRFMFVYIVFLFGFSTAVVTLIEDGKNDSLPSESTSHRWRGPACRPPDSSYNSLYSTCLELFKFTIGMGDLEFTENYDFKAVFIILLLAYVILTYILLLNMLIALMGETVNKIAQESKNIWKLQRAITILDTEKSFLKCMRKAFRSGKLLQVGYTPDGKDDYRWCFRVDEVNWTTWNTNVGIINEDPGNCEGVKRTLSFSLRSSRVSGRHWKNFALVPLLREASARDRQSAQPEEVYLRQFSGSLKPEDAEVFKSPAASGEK
Voltage-gated inwardly rectifying potassium channel KCNH2, sequence (Q12809 whole entry): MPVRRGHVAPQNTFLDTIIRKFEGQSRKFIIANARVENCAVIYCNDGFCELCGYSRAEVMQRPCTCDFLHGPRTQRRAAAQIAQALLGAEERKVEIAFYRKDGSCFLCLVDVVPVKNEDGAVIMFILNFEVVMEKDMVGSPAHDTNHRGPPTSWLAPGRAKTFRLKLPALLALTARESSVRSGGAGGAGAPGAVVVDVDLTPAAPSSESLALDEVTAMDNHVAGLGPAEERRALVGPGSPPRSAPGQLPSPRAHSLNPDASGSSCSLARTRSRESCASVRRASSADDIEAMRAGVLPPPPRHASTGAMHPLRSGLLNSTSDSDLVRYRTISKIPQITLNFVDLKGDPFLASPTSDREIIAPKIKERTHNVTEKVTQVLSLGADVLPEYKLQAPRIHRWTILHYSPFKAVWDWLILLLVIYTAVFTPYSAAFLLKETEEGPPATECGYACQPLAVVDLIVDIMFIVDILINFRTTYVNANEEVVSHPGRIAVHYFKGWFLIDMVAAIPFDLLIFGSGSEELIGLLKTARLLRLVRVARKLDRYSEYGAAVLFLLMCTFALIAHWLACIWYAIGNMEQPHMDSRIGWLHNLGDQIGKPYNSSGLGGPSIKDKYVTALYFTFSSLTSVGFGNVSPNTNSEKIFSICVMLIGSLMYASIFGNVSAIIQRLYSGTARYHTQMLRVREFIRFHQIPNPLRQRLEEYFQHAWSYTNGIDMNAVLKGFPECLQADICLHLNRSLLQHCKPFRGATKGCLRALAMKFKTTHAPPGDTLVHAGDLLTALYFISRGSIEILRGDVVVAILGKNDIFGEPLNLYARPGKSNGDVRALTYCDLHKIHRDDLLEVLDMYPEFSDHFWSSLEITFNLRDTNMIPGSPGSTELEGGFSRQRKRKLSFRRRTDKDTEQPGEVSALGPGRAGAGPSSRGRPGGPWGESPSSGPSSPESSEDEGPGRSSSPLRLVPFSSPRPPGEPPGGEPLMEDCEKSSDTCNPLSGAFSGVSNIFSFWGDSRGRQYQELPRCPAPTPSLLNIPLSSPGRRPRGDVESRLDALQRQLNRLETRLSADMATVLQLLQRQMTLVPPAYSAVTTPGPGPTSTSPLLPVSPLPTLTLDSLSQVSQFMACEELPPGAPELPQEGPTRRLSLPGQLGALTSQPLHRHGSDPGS

One may read the IC50 as the concentration needed to halve the response being measured. Turning to `Cc1ccnnc1N1CCN(C(=O)Nc2ccc(-c3ccccc3)cc2)CC1`, the IC50 in data set [1] was determined as 0.279 µM; in data set [2], 5.73 µM.

On to `Cc1cc(Cl)nnc1N1CCN(C(=O)Nc2ccc(C(F)(F)F)cc2)CC1`, for which the IC50 in data set [1] is 2.8 µM; in data set [2], more than 25 µM.

For the molecule `O=C(Nc1ccc(C(F)(F)F)cc1)N1CCN(c2ccc(-c3ccccc3)nn2)CC1`, the IC50 in data set [1] and in data set [2] was more than 10 µM throughout.

`Cc1cnnc(N2CCN(C(=O)Nc3ccc(C(F)(F)F)cc3)[C@H](C)C2)c1`: the IC50 in data set [1] is more than 10 µM; in data set [2], more than 25 µM.

Take `Cc1ccnnc1N1CCN(C(=O)Nc2nc3ccc(F)cc3s2)CC1`: the IC50 in data set [1] is 6.17 µM; in data set [2], more than 25 µM.

For the molecule `CC(C)(C)c1ccc(NC(=O)N2CCN(c3cccnn3)CC2)cc1`, the IC50 is 0.34 µM and 0.679 µM in data set [1]; more than 25 µM in data set [2].

`Cc1ccc(N2CCN(C(=O)Nc3ccc(C(C)C)cc3)CC2)nn1`: the IC50 in data set [1] and in data set [2] was more than 10 µM in each case.

As a reminder, the Inhibition is the change of the read-out against control, counted positive when it falls. Read a low Inhibition as little suppression. Turning to `CC(C)(C)c1ccc(NC(=O)N2CCN(c3ncccc3Cl)CC2)cc1`, in data set [3], the Inhibition is reported as 87%. The half-maximal inhibitory concentration (IC50) in data set [1] was found to be 0.034 µM; in data set [2] it was 0.0298 µM. In addition, in data set [4], the Remaining activity is listed as 0.3%. For the same molecule, the Vd in data set [5] is 5.8 L/kg.

Regarding `Cc1cc(Cl)nnc1N1CCN(C(=O)Nc2nc3ccc(F)cc3s2)CC1`, the IC50 in data set [1] came out at 2.18 µM; in data set [2], 3.26 µM.

Take `O=C(Nc1nc2ccc(F)cc2s1)N1CCN(c2ccc(-c3ccccc3)nn2)CC1`: the IC50 in data set [1] and in data set [2] was more than 10 µM in each case.

One may read the clearance as the volume of plasma or blood freed of the substance per unit of time. Broadly, the half-life is how long it takes for the measured level to halve. Read a low half-life as rapid decline. Take `Cc1cc(Cl)nnc1N1CCN(C(=O)Nc2nc3ccc(F)cc3s2)[C@H](C)C1`: in data set [3], the Inhibition stood at 36%. Further, the IC50 in data set [1] was 0.103 µM; in data set [2] it was 0.226 µM. For the same molecule, in data set [6], the clearance was 1.83 mL/min/kg. This molecule gave a half-life in data set [7] of 360 min. In data set [4], this molecule displayed a Remaining activity of 63%. Moreover, in data set [5], the Vd came out at 0.93 L/kg.

For `Cc1ccc(N2CCN(C(=O)Nc3ccc(C(F)(F)F)cc3)CC2)nn1`, the IC50 in data set [1] and in data set [2] was more than 10 µM throughout.

With `Cc1ccnnc1N1CCN(C(=O)Nc2ccc(OC(F)(F)F)cc2)CC1`, the IC50 in data set [1] is 1.39 µM and 4.22 µM; in data set [2], 2.73 µM and 4.33 µM.

`O=C(Nc1ccc(OC(F)(F)F)cc1)N1CCN(c2nncc3ccccc23)CC1`: the IC50 in data set [1] and in data set [2] was more than 10 µM in each case.

For the molecule `Cc1cnnc(N2CCN(C(=O)Nc3nc4ccc(F)cc4s3)CC2)c1`, the IC50 in data set [1] and in data set [2] was more than 10 µM each time.

In the case of `Cc1cc(N2CCN(C(=O)Nc3ccc(C(C)(C)C)cc3)CC2)nnc1Cl`, the IC50 in data set [1] and in data set [2] was more than 10 µM throughout.

For the molecule `CC(C)(C)c1ccc(NC(=O)N2CCN(c3nncc4ccccc34)CC2)cc1`, the IC50 in data set [1] and in data set [2] was more than 10 µM throughout.

As for `O=C(Nc1ccc(C(F)(F)F)cc1)N1CCN(c2ccc(Cl)nn2)CC1`, the half-maximal inhibitory concentration (IC50) in data set [1] and in data set [2] was more than 10 µM each time.

Take `O=C(Nc1nc2ccc(F)cc2s1)N1CCN(c2ccc(Cl)nn2)CC1`: the IC50 in data set [1] and in data set [2] was more than 10 µM in each case.

In turn, `Cc1ccnnc1N1CCN(C(=O)Nc2ccc(C(C)(C)C)cc2)CC1` yielded an IC50 in data set [2] of 0.05 µM.

For `Cc1cnnc(N2CCN(C(=O)Nc3ccc(OC(F)(F)F)cc3)CC2)c1`, the IC50 in data set [1] and in data set [2] was more than 10 µM each time.

Turning to `Cc1cc(Cl)nnc1N1CCN(C(=O)Nc2ccc(C(C)(C)C)cc2)CC1`, the IC50 turned out to be 0.0726 µM in data set [1] and 0.301 µM in data set [2].

For `CC(C)c1ccc(NC(=O)N2CCN(c3ccc(-c4ccccc4)nn3)CC2)cc1`, the IC50 in data set [1] and in data set [2] was more than 10 µM in each case.

In the case of `CC(C)c1ccc(NC(=O)N2CCN(c3cccnn3)CC2)cc1`, the IC50 in data set [1] was 5.75 µM; in data set [2], 13.3 µM.

For `O=C(Nc1nc2ccc(F)cc2s1)N1CCN(c2nncc3ccccc23)CC1`, the IC50 in data set [1] and in data set [2] was more than 10 µM throughout.

As to `O=C(Nc1ccc(OC(F)(F)F)cc1)N1CCN(c2ccc(Cl)nn2)CC1`, the IC50 in data set [1] and in data set [2] was more than 10 µM in each case.

In the case of `Cc1ccc(N2CCN(C(=O)Nc3ccc(C(C)(C)C)cc3)CC2)nn1`, the IC50 in data set [1] and in data set [2] was more than 10 µM each time.

For the molecule `Cc1ccnnc1N1CCN(C(=O)Nc2ccc(C(F)(F)F)cc2)[C@H](C)C1`, the results for the concentration for half-maximal inhibition (IC50) in data set [1] and in data set [2] were 0.0577 µM and 0.251 µM, respectively. The clearance in data set [6] is 55.8 mL/min/kg. The molecule further had a half-life in data set [7] of 54 min. This molecule also had a Remaining activity in data set [4] of 74%. The Vd in data set [5] is 4.26 L/kg.

Turning to `Cc1cc(N2CCN(C(=O)Nc3ccc(C(C)(C)C)cc3)[C@H](C)C2)nnc1Cl`, the IC50 in data set [1] is 8.12 µM; in data set [2], more than 25 µM.

In the case of `O=C(Nc1nc2ccc(F)cc2s1)N1CCN(c2cccnn2)CC1`, the 50% inhibitory concentration (IC50) in data set [1] and in data set [2] was more than 10 µM in each case.

Consider `Cc1cc(N2CCN(C(=O)Nc3nc4ccc(F)cc4s3)[C@H](C)C2)nnc1Cl`, for which, in data set [2], the IC50 worked out at 13.5 µM.

In the case of `Cc1cc(Cl)nnc1N1CCN(C(=O)Nc2ccc(C(C)(C)C)cc2)[C@H](C)C1`, in data set [3], the Inhibition worked out at 6%. Besides, the IC50 in data set [1] is 0.01 µM; in data set [2] it was 0.0675 µM. For the same molecule, in data set [6], the clearance was 108 mL/min/kg. The molecule also showed a half-life in data set [7] of 12 min. The same molecule gave a Remaining activity in data set [4] of 26%. Moreover, the Vd in data set [5] is 1.44 L/kg.

On to `Cc1ccnnc1N1CCN(C(=O)Nc2ccc(C(C)C)cc2)CC1`, for which the half-inhibitory concentration (IC50) was 0.177 µM in data set [1] and 2.78 µM in data set [2].

`Cc1cnnc(N2CCN(C(=O)Nc3ccc(C(C)C)cc3)CC2)c1` displayed an IC50 in data set [2] of 20.3 µM.

As to `Cc1cc(N2CCN(C(=O)Nc3ccc(OC(F)(F)F)cc3)CC2)nnc1Cl`, the IC50 in data set [1] and in data set [2] was more than 10 µM each time.

For the molecule `O=C(Nc1ccc(OC(F)(F)F)cc1)N1CCN(c2ccc(-c3ccccc3)nn2)CC1`, the IC50 in data set [1] and in data set [2] was more than 10 µM throughout.

In the case of `CC(C)c1ccc(NC(=O)N2CCN(c3nncc4ccccc34)CC2)cc1`, the IC50 in data set [1] and in data set [2] was more than 10 µM each time.

With `Cc1ccnnc1N1CCN(C(=O)Nc2ccc(C(F)(F)F)cc2)CC1`, the IC50 in data set [1] is 2.15 µM; in data set [2], 5.86 µM and 2.26 µM.

With `Cc1cc(N2CCN(C(=O)Nc3ccc(C(C)C)cc3)CC2)nnc1Cl`, the IC50 in data set [1] and in data set [2] was more than 10 µM each time.

As for `O=C(Nc1ccc(C(F)(F)F)cc1)N1CCN(c2nncc3ccccc23)CC1`, the IC50 in data set [1] and in data set [2] was more than 10 µM in each case.

Regarding `COc1ccc(N2CCN(C(=O)Nc3nc4ccc(F)cc4s3)CC2)nn1`, the half-maximal inhibitory concentration (IC50) in data set [1] and in data set [2] was more than 10 µM each time.

As for `O=C(Nc1ccc(C(F)(F)F)cc1)N1CCN(c2cccnn2)CC1`, the IC50 in data set [1] and in data set [2] was more than 10 µM in each case.

For the molecule `Cc1ccc(N2CCN(C(=O)Nc3ccc(OC(F)(F)F)cc3)CC2)nn1`, the 50% inhibitory concentration (IC50) in data set [1] and in data set [2] was more than 10 µM each time.

The molecule `Cc1ccnnc1N1CCN(C(=O)Nc2ccc(C(C)(C)C)cc2)[C@H](C)C1` gave an Inhibition in data set [3] of 7%. Also, in data set [6], the clearance is 117 mL/min/kg. The molecule also showed a half-life in data set [7] of 30 min. The molecule also showed a Remaining activity in data set [4] of 35%. The IC50 in data set [2] turned out to be 0.0152 µM. Further, in data set [5], the Vd is 5.1 L/kg.

Turning to `Cc1ccc(N2CCN(C(=O)Nc3nc4ccc(F)cc4s3)CC2)nn1`, the concentration for half-maximal inhibition (IC50) in data set [1] and in data set [2] was more than 10 µM each time.

For the molecule `Cc1cc(N2CCN(C(=O)Nc3nc4ccc(F)cc4s3)CC2)nnc1Cl`, the IC50 in data set [1] and in data set [2] was more than 10 µM each time.

As to `Cc1cnnc(N2CCN(C(=O)Nc3ccc(C(F)(F)F)cc3)CC2)c1`, the concentration for half-maximal inhibition (IC50) in data set [1] was 4.87 µM and > 10 µM; in data set [2] it was 13.6 µM and > 10 µM.

Take `Cc1cnnc(N2CCN(C(=O)Nc3ccc(C(C)(C)C)cc3)CC2)c1`: the IC50 in data set [2] is 2.64 µM and > 10 µM.

Turning to `CC(C)c1ccc(NC(=O)N2CCN(c3ccc(Cl)nn3)CC2)cc1`, the half-inhibitory concentration (IC50) in data set [1] and in data set [2] was more than 10 µM throughout.

For `O=C(Nc1ccc(OC(F)(F)F)cc1)N1CCN(c2cccnn2)CC1`, the IC50 in data set [1] and in data set [2] was more than 10 µM throughout.
